Measurements as given in ChEMBL document CHEMBL1782018, “Novel 3alpha-methoxyserrat-14-en-21beta-ol (PJ-1) and 3beta-methoxyserrat-14-en-21beta-ol (PJ-2)-curcumin, kojic acid, quercetin, and baicalein conjugates as HIV agents” (Bioorg Med Chem, 2009).
≈ marks a conversion by molar mass, not a printed value.

Assays:
[1] = tested on: Human immunodeficiency virus 1; assay: Antiviral activity against HIV1 NL4-3 infected human C8166-CCR5 cells assessed as decrease in virus-induced cytopathicity after 72 hrs by cell associated dehydrogenase activity assay; format: functional, organism-based; conditions: Human immunodeficiency virus 1, NL4-3, C8166-CCR5, 72 h
[2] = Cytotoxicity against […] human C8166-CCR5 cells assessed as decrease in cell viability by cell associated dehydrogenase activity assay; format: cell-based
In short: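 C8166-CCR5 human CD4+ T cells, grown in RPMI 1640 with 10% FBS and antibiotics, seeded at 3 × 10^4 cells per well with compound across a concentration series. Incubated at 37 °C for 72 h. Viability read by cell-associated dehydrogenase activity (CCK-8). Run in duplicate or triplicate. CC50 is the 50% cytostatic concentration.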

[3] = Selectivity index, ratio of CC50 for human C8166-CCR5 cells to EC50 for HIV1 NL4-3; format: toxicity, cell-based; conditions: read-out: Ratio CC50/EC50
In short: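 SI = CC50/EC50. CC50 is from the 72 h CCK-8 viability assay in uninfected C8166-CCR5 cells. EC50 is from supernatant RT activity four days after HIV-1 NL43 infection of the same cells.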

[4] = target: Protease (Human immunodeficiency virus 1, UniProt Q9YQ12); assay: Inhibition of HIV1 protease activity
Sequence of Protease (Q9YQ12 whole entry): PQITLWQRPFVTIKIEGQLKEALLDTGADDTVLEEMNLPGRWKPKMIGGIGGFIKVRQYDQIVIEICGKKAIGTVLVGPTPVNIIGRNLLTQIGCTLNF

[5] = target: Human immunodeficiency virus type 1 reverse transcriptase (Human immunodeficiency virus 1, UniProt Q72547); assay: Antiviral activity against HIV1 Reverse transcriptase activity
In short: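 C8166-CCR5 human CD4+ T cells (3 × 10^4) in RPMI 1640 with 10% FBS were mixed with compound and infected with HIV-1 NL43 inoculum normalized to 1 × 10^5 cpm RT activity, then held at 37 °C. Four days after infection, supernatant RT activity was read with poly(A) template, oligo(dT) primer and [32P]TTP. Run in duplicate or triplicate. EC50 reported.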

[6] = Selectivity index, ratio of CD50 for human MT4 cells to ID50 for HIV1; format: toxicity, cell-based; conditions: read-out: Selectivity Index
[7] = tested on: Human immunodeficiency virus 1; assay: Antiviral activity against HIV1 3B infected human CCR5 cells assessed as decrease in viral syncytium formation; format: functional, organism-based; conditions: Human immunodeficiency virus 1, 3B

| EC50 [1] | IC50 [4] | Structure (SMILES) | CC50 [2] | selectivity ratio [3] | further results |
| --- | --- | --- | --- | --- | --- |
| > 100 µg/mL | – | CO[C@@H]1CC[C@]2(C)[C@H](CC[C@@]3(C)CC4=CC[C@@H]5C(C)(C)[C@H](O)CC[C@@]5(C)[C@@H]4CC[C@@H]32)C1(C)C | > 100 µg/mL | – | – |
| > 100 µg/mL | – | CO[C@H]1CC[C@]2(C)[C@H](CC[C@@]3(C)CC4=CC[C@@H]5C(C)(C)[C@H](O)CC[C@@]5(C)[C@@H]4CC[C@@H]32)C1(C)C | > 100 µg/mL | – | – |
| 4.13 µg/mL (≈ 6.07 µM) | – | CO[C@@H]1CC[C@]2(C)[C@H](CC[C@@]3(C)CC4=CC[C@@H]5C(C)(C)[C@H](OC(=O)CCC(=O)Oc6coc(CO)cc6=O)CC[C@@]5(C)[C@@H]4CC[C@@H]32)C1(C)C | 22.2 µg/mL (≈ 32.6 µM) | 5.4 | – |
| 6.75 µg/mL (≈ 9.91 µM) | – | CO[C@H]1CC[C@]2(C)[C@H](CC[C@@]3(C)CC4=CC[C@@H]5C(C)(C)[C@H](OC(=O)CCC(=O)Oc6coc(CO)cc6=O)CC[C@@]5(C)[C@@H]4CC[C@@H]32)C1(C)C | > 100 µg/mL | 86.8 | – |
| 0.12 µg/mL (≈ 0.0984 µM) | – | CO[C@@H]1CC[C@]2(C)[C@H](CC[C@@]3(C)CC4=CC[C@@H]5C(C)(C)[C@H](OC(=O)CCC(=O)OCc6cc(=O)c(OC(=O)CCC(=O)O[C@@H]7CC[C@@]8(C)[C@@H]9CC[C@H]%10[C@@](C)(CC[C@@H]%11C(C)(C)[C@H](OC)CC[C@]%11%10C)CC9=CC[C@@H]8C7(C)C)co6)CC[C@@]5(C)[C@@H]4CC[C@@H]32)C1(C)C | 4.2 µg/mL (≈ 3.44 µM) | 35 | – |
| 5.94 µg/mL (≈ 4.87 µM) | – | CO[C@H]1CC[C@]2(C)[C@H](CC[C@@]3(C)CC4=CC[C@@H]5C(C)(C)[C@H](OC(=O)CCC(=O)OCc6cc(=O)c(OC(=O)CCC(=O)O[C@@H]7CC[C@@]8(C)[C@@H]9CC[C@H]%10[C@@](C)(CC[C@@H]%11C(C)(C)[C@@H](OC)CC[C@]%11%10C)CC9=CC[C@@H]8C7(C)C)co6)CC[C@@]5(C)[C@@H]4CC[C@@H]32)C1(C)C | > 100 µg/mL | > 5000 | – |
| 26.6 µg/mL (≈ 31.6 µM) | – | CO[C@@H]1CC[C@]2(C)[C@H](CC[C@@]3(C)CC4=CC[C@@H]5C(C)(C)[C@H](OC(=O)CCC(=O)Oc6cc(-c7oc8cc(O)cc(O)c8c(=O)c7O)ccc6O)CC[C@@]5(C)[C@@H]4CC[C@@H]32)C1(C)C | > 100 µg/mL | 4.8 | – |
| 23.2 µg/mL (≈ 27.6 µM) | – | CO[C@H]1CC[C@]2(C)[C@H](CC[C@@]3(C)CC4=CC[C@@H]5C(C)(C)[C@H](OC(=O)CCC(=O)Oc6cc(-c7oc8cc(O)cc(O)c8c(=O)c7O)ccc6O)CC[C@@]5(C)[C@@H]4CC[C@@H]32)C1(C)C | > 100 µg/mL | > 5000 | – |
| 21.4 µg/mL (≈ 26.5 µM) | – | CO[C@@H]1CC[C@]2(C)[C@H](CC[C@@]3(C)CC4=CC[C@@H]5C(C)(C)[C@H](OC(=O)CCC(=O)Oc6c(O)cc7oc(-c8ccccc8)cc(=O)c7c6O)CC[C@@]5(C)[C@@H]4CC[C@@H]32)C1(C)C | > 100 µg/mL | 4.9 | – |
| 55.4 µg/mL (≈ 68.4 µM) | – | CO[C@H]1CC[C@]2(C)[C@H](CC[C@@]3(C)CC4=CC[C@@H]5C(C)(C)[C@H](OC(=O)CCC(=O)Oc6c(O)cc7oc(-c8ccccc8)cc(=O)c7c6O)CC[C@@]5(C)[C@@H]4CC[C@@H]32)C1(C)C | > 100 µg/mL | 2.3 | – |
| – | 1.7 µM | CC1(C)CC[C@]2(C(=O)NCCCCCC(=O)O)CC[C@]3(C)C(=CC[C@@H]4[C@@]5(C)CC[C@H](O)C(C)(C)[C@@H]5CC[C@]43C)[C@@H]2C1 | – | – | – |
| – | 1.7 µM | CC1(C)CC[C@]2(C(=O)NCCCCCC(=O)O)CC[C@]3(C)C(=CC[C@@H]4[C@@]5(C)CC[C@H](OC(=O)CCCCC(=O)O)C(C)(C)[C@@H]5CC[C@]43C)[C@@H]2C1 | – | – | – |
| – | – | CC1(C)[C@H](O)CC[C@]2(C)C3=CC[C@@]4(C)[C@@H]5C[C@](C)(COC(=O)c6ccccc6)CC[C@]5(C)CC[C@]4(C)C3=CC[C@@H]12 | – | – | IC50 [5]: 4.04 µM |
| – | – | C=C(CC[C@@H](C)[C@H]1CC[C@@]2(C)[C@@H]3CC[C@H]4C(C)(C)[C@@H](OC(=O)/C=C/c5ccc(O)c(OC)c5)CC[C@@]45C[C@@]35CC[C@]12C)C(C)C | – | – | IC50 [5]: 3.08 µM |
| – | – | C=C(C)[C@@H]1CC[C@]2(COC(C)=O)CC[C@]3(C)[C@H](CC[C@@H]4[C@@]5(C)CC[C@H](OC(C)=O)C(C)(C)[C@@H]5CC[C@]43C)[C@@H]12 [BETULIN DIACETATE] | – | – | IC50 [5]: 2.66 µM |
| – | – | CC1(C)[C@@H](O)CC[C@]2(C)[C@H]3C(=O)C=C4[C@@H]5C[C@@](C)(C(=O)O)CC[C@]5(C)CC[C@@]4(C)[C@]3(C)CC[C@@H]12 [ENOXOLONE] | – | – | selectivity ratio [6]: 9.6 |
| – | – | COc1cc(/C=C/C(=O)O[C@H]2CC[C@]34C[C@]35CC[C@]3(C)[C@@H]([C@H](C)CCC=C(C)C)CC[C@@]3(C)[C@@H]5CC[C@H]4C2(C)C)ccc1O [GAMMA ORYZANOL] | – | – | IC50 [5]: 3.65 µM |
| – | – | C=C(C)[C@@H]1CC[C@]2(C)CC[C@]3(C)[C@H](CC[C@@H]4[C@@]5(C)CCC(=O)C(C)(C)[C@@H]5CC[C@]43C)[C@@H]12 [LUPENONE] | – | – | IC50 [5]: 4.94 µM |
| – | – | CC1=C[C@@H]([C@H](O)[C@H](C)[C@@H]2C[C@@H](O)[C@@]3(O)[C@@H]4CC[C@@H]5C(C)(C)O[C@@H]6CC(=O)O[C@@]56C[C@]4(O)CC[C@@]23C)OC1=O [MICRANDILACTONE C] | > 200 µg/mL | – | EC50 [7]: 7710 µg/mL (≈ 14400 µM) |
| – | 4 µM | CC1(C)CC[C@]2(C(=O)O)CC[C@]3(C)C(=CC[C@@H]4[C@@]5(C)CC[C@H](O)C(C)(C)[C@@H]5CC[C@]43C)[C@@H]2C1 [OLEANOLIC ACID GLUTARYL HEMI ESTER] | – | – | – |
| – | 8 µM | CC1(C)CC[C@]2(C(=O)O)CC[C@]3(C)C(=CC[C@@H]4[C@@]5(C)CC[C@H](O)C(C)(C)[C@@H]5CC[C@]43C)[C@@H]2C1 [OLEANOLIC_ACID] | – | – | – |
| – | 4 µM | C[C@H]1[C@H](C)CC[C@]2(C(=O)O)CC[C@]3(C)C(=CC[C@@H]4[C@@]5(C)CC[C@H](O)C(C)(C)[C@@H]5CC[C@]43C)[C@H]12 [URSOLIC ACID GLUTARYL HEMI ESTER] | – | – | – |
| – | 6 µM | C[C@H]1[C@H](C)CC[C@]2(C(=O)O)CC[C@]3(C)C(=CC[C@@H]4[C@@]5(C)CC[C@H](O)C(C)(C)[C@@H]5CC[C@]43C)[C@H]12 [URSOLIC ACID HYDROGEN MALONATE] | – | – | – |
| – | 8 µM | C[C@H]1[C@H](C)CC[C@]2(C(=O)O)CC[C@]3(C)C(=CC[C@@H]4[C@@]5(C)CC[C@H](O)C(C)(C)[C@@H]5CC[C@]43C)[C@H]12 [URSOLIC ACID] | – | – | – |
| 0.02 µg/mL (≈ 0.0748 µM) | – | Cc1cn([C@H]2C[C@H](N=[N+]=[N-])[C@@H](CO)O2)c(=O)[nH]c1=O [ZIDOVUDINE] | > 100 µg/mL | > 5000 | – |

| Structure (SMILES) | EC50 [1] | IC50 [4] | CC50 [2] | selectivity ratio [3] | further results |
| --- | --- | --- | --- | --- | --- |
| C=C(C)[C@@H]1CC[C@]2(C(=O)O)CC[C@]3(C)[C@H](CC[C@@H]4[C@@]5(C)CC[C@H](O)C(C)(C)[C@@H]5CC[C@]43C)[C@@H]12 [BETULINIC ACID GLUTARYL HEMI ESTER] | – | 4 µM | – | – | – |
